Results: ChEMBL document CHEMBL1148443, “Importance of phenolic address groups in opioid kappa receptor selective antagonists” (J Med Chem, 2004)

Key:
[1] = molecular target: Delta-type opioid receptor (Rattus norvegicus, UniProt P33533); experiment: Binding affinity of compound for opioid receptor delta 1 was determined using [3H]DADLE as radioligand from rat brain tissue
Outline: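 Competitive binding assays. Mu and delta receptors came from rat brain membranes. Kappa receptors came from guinea pig caudate membranes. Test compounds displaced the receptor-selective radioligand.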

[2] = molecular target: Kappa-type opioid receptor (Cavia porcellus, UniProt P41144); experiment: Binding affinity of compound for Opioid receptor kappa 1 was determined using [3H]U-69593 as radioligand from guinea pig caudate
Chain of Kappa-type opioid receptor (P41144 whole entry): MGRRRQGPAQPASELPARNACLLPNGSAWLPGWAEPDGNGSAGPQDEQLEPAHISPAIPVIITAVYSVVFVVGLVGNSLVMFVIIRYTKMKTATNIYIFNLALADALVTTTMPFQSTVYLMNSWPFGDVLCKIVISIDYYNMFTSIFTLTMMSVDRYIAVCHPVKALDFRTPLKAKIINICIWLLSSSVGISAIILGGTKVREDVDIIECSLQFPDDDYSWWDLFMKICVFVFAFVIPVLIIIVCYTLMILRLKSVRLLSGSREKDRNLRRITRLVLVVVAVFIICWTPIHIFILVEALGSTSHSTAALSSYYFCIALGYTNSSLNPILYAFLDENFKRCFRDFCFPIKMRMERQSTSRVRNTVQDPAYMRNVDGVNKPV
Outline: (§1)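 Competitive binding assays. Mu and delta receptors came from rat brain membranes. Kappa receptors came from guinea pig caudate membranes.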

Cavia porcellus [3] = organism: Cavia porcellus; experiment: Functional antagonism was obtained by the ability of compound to inhibit stimulation of [35S]GTP gamma S binding produced by selective agonists DAMGO in guinea pig caudate membranes
Cavia porcellus [4] = organism: Cavia porcellus; experiment: Functional antagonism was obtained by the ability of compound to inhibit stimulation of [35S]GTP gamma S binding produced by selective agonists U69,593 in guinea pig caudate membranes
[5] = molecular target: Opioid receptors; mu & kappa (Homo sapiens) (UniProt P41145+P35372); experiment: Selectivity of compound for mu opioid receptor to that of kappa opioid receptor; format: protein assay
Chain of Opioid receptors; mu & kappa (Homo sapiens) (P35372 whole entry, looked up): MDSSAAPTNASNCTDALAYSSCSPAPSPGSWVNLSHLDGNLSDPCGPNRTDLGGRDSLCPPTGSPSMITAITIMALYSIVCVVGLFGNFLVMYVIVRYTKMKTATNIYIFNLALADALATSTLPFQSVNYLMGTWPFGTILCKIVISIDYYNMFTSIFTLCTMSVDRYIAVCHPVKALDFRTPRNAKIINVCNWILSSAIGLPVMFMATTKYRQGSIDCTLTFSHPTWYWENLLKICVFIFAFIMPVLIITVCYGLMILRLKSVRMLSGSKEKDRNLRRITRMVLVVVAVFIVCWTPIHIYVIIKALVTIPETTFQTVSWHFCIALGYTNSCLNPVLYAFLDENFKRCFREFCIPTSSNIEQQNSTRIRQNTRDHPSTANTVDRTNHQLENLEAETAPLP
Chain of Opioid receptors; mu & kappa (Homo sapiens) (P41145 whole entry, looked up): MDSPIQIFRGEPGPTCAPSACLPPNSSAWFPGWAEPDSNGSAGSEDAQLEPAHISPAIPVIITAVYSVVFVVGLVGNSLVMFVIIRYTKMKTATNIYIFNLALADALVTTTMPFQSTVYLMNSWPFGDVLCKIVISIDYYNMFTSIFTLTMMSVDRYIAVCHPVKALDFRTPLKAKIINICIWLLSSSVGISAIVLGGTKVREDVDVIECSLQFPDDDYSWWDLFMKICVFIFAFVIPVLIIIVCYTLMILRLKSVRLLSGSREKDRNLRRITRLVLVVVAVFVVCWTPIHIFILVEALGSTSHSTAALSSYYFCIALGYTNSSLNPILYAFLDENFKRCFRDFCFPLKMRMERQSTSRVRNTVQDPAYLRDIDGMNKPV

[6] = molecular target: Opioid receptors; delta & kappa (Homo sapiens) (UniProt P41145+P41143); experiment: Selectivity of compound for delta opioid receptor to that of kappa opioid receptor; format: protein assay
Chain of Opioid receptors; delta & kappa (Homo sapiens) (P41143 whole entry, looked up): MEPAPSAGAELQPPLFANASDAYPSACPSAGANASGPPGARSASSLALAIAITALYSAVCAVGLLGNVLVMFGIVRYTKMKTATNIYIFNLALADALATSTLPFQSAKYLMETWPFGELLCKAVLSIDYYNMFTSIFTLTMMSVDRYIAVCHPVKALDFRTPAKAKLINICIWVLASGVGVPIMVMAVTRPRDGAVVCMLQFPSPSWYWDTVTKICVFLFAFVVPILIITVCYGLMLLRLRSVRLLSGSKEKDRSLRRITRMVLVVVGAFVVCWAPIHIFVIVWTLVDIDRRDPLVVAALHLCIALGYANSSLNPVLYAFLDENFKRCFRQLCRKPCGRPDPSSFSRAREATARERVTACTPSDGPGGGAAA
Chain of Opioid receptors; delta & kappa (Homo sapiens) (P41145 whole entry, looked up): as the sequence (P41145 whole entry, looked up) above

Mu-type opioid receptor = Mu-type opioid receptor (Rattus norvegicus, UniProt P33535); experiment: Binding affinity of compound for Opioid receptor mu 1 was determined using [3H]DAMGO as radioligand from rat brain tissue; outline: as §1
Chain of Mu-type opioid receptor (P33535 whole entry): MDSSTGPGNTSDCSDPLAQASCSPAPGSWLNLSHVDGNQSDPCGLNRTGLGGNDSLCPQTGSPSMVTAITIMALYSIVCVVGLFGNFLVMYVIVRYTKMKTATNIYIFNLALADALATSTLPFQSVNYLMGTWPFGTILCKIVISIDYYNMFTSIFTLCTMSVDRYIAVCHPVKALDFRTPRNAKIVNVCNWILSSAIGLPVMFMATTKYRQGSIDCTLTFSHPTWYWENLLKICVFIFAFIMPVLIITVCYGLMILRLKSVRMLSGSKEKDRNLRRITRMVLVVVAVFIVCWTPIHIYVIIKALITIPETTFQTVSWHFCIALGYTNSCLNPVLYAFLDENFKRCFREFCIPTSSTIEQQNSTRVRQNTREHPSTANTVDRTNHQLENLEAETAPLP

Cavia porcellus [7] = organism: Cavia porcellus; experiment: Functional antagonism was obtained by the ability of compound to inhibit stimulation of [35S]GTP gamma S binding produced by selective agonists SNC-80 in guinea pig caudate membranes

Chain of Delta-type opioid receptor (P33533 whole entry): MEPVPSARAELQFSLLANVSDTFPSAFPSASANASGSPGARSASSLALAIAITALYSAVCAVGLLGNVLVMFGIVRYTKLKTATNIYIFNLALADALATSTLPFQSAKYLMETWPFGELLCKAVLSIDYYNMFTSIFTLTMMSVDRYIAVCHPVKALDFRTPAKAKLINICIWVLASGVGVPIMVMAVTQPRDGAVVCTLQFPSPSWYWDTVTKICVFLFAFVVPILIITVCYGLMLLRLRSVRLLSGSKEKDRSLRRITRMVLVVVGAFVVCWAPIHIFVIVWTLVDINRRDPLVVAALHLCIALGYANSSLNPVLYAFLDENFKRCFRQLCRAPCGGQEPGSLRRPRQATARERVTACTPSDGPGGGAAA

Oc1ccc2c3c1O[C@H]1c4[nH]c5c(c4C[C@@]4(O)[C@@H](C2)N(CC2CC2)CC[C@]314)C[C@@]1(O)[C@H]2Cc3ccc(O)c4c3[C@@]1(CCN2CC1CC1)[C@H]5O4 [NORBINALTORPHIMINE]
Ki [1]: 111 nM | Ki [2]: 1.33 nM

Oc1ccc2c3c1O[C@H]1c4[nH]c5c(c4C[C@@]4(O)[C@@H](C2)N(CC2CC2)CC[C@]314)C[C@@]1(O)[C@H]2Cc3ccc(O)c4c3[C@@]1(CCN2CC1CC1)[C@H]5O4 (relative stereo) [NORBINALTORPHIMINE]
Ki (Cavia porcellus [3]): 16.7 nM | Ki (Cavia porcellus [4]): 0.038 nM

CC(C)[C@@H](CN1CC[C@@](C)(c2cccc(O)c2)[C@@H](C)C1)NC(=O)CCc1ccccc1
Selectivity [5]: 2 | Selectivity [6]: 11 | Ki [1]: > 5050 nM | Ki [2]: 446 nM | Ki (Mu-type opioid receptor): 946 nM

CC(C)[C@@H](CN1CC[C@@](C)(c2cccc(O)c2)[C@@H](C)C1)NC(=O)CCc1ccc(O)cc1
Selectivity [5]: 45 | Ki (Cavia porcellus [7]): 450 nM | Selectivity [6]: > 885 | Ki (Cavia porcellus [3]): 7.25 nM | Ki (Cavia porcellus [4]): 4.7 nM

CC(C)[C@@H](CN1CC[C@@](C)(c2cccc(O)c2)[C@@H](C)C1)NC(=O)[C@H]1Cc2ccc(O)cc2CN1 [JDTIC]
Selectivity [5]: 12 | Ki (Cavia porcellus [7]): > 300 nM | Selectivity [6]: 940 | Ki (Cavia porcellus [3]): 2.16 nM | Ki (Cavia porcellus [4]): 0.02 nM

CC(C)[C@@H](CN1CC[C@@](C)(c2cccc(O)c2)[C@@H](C)C1)NC(=O)[C@H]1Cc2ccccc2CN1
Selectivity [5]: 369 | Ki (Cavia porcellus [7]): 213 nM | Selectivity [6]: > 2330 | Ki (Cavia porcellus [3]): 68.6 nM | Ki (Cavia porcellus [4]): 11.5 nM
